Among the data in ChEMBL document CHEMBL1212892, “Tirucallane-type alkaloids from the bark of Dysoxylum laxiracemosum” (J Nat Prod, 2010) are IC50 values, retold here.

What is called IC50 is the midpoint of a concentration-inhibition curve. A higher IC50 goes with weaker potency in that assay.

Structures are written as SMILES. A value given as a limit tells only on which side of the number the result lay.

Common to all, as to format: functional, cell-based
One experiment concerns HL-60. Nature of the experiment: Cytotoxicity against human HL60 cells after 48 hrs by MTT assay. Conditions: HL-60, 48 h. An outline of the steps:
(§1)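 Cells grown in RPMI-1640 or DMEM with 10% FBS, 37 °C, 5% CO2. Adherent cells seeded at 1 × 10^5 cells/mL and left 12 h to attach before dosing; suspension cells seeded just before dosing. Compound at 0.0625, 0.32, 1.6, 8 and 40 µM in triplicate for 48 h, cisplatin positive control. Viability by MTT; IC50 by Reed and Muench method.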
(In general: Formazan colour is commonly taken as a measure of viable cells.)

A further experiment deals with MCF7. Kind of experiment: Cytotoxicity against human MCF7 cells after 48 hrs by MTT assay. Conditions: MCF7, 48 h. In short, it runs like this: as §1
The subject of the next experiment is A549. Nature of the experiment: Cytotoxicity against human A549 cells after 48 hrs by MTT assay. To be noted: A549, 48 h. In short, it runs like this:
as §1

The next experiment concerns SMMC-7721. Kind of experiment: Cytotoxicity against human SMMC7721 cells after 48 hrs by MTT assay. To be noted: SMMC-7721, 48 h. In short, it runs like this:
as §1

The next experiment deals with SW480. Kind of experiment: Cytotoxicity against human SW480 cells after 48 hrs by MTT assay. To be noted: SW480, 48 h. In short, it runs like this: as §1

Take `CC1(C)C2CC=C3[C@H](CC[C@@]4(C)[C@H](c5c[nH]c(C=O)c5)CC[C@]34C)[C@@]2(C)CC[C@H]1O` (stereo partly drawn) [LAXIRACEMOSIN F]: the IC50 in the experiment on HL-60 was 15.7 µM; with MCF7, greater than 20 µM; in the experiment on A549 it was greater than 20 µM; in the experiment with SMMC-7721 it was 15.6 µM; in the experiment on SW480 it was greater than 20 µM.

Take `CC(C)C(=O)c1cc([C@@H]2CC[C@]3(C)C4=CCC5C(C)(C)[C@H](O)CC[C@]5(C)[C@H]4CC[C@@]23C)c[nH]1` (stereo partly drawn) [LAXIRACEMOSIN A]: the IC50 was 3.1 µM in the experiment with HL-60; 16.8 µM with MCF7; 5.4 µM in the experiment with A549; 9.5 µM in the experiment with SMMC-7721; 7.2 µM with SW480.

As for `C=C(C)C(=O)c1cc([C@@H]2CC[C@]3(C)C4=CCC5C(C)(C)[C@H](O)CC[C@]5(C)[C@H]4CC[C@@]23C)c[nH]1` (stereo partly drawn) [LAXIRACEMOSIN E], the IC50 was 1.5 µM with HL-60; 5.1 µM with MCF7; 3.7 µM in the experiment with A549; 2.7 µM with SMMC-7721; 3.7 µM in the experiment on SW480.

With `CC(C)C(=O)c1cc([C@@H]2CC[C@]3(C)C4=CCC5C(C)(C)C(=O)CC[C@]5(C)[C@H]4CC[C@@]23C)c[nH]1` (stereo partly drawn) [LAXIRACEMOSIN B], the half-inhibitory concentration (IC50) is 12.8 µM with HL-60; greater than 20 µM in the experiment on MCF7; 13.4 µM in the experiment with A549; 19 µM in the experiment on SMMC-7721; greater than 20 µM in the experiment on SW480.

With `CC(C)(O)C(=O)c1cc([C@@H]2CC[C@]3(C)C4=CCC5C(C)(C)[C@H](O)CC[C@]5(C)[C@H]4CC[C@@]23C)c[nH]1` (stereo partly drawn) [LAXIRACEMOSIN D], the half-inhibitory concentration (IC50) in the experiment with HL-60 is 6.8 µM; in the experiment with MCF7, greater than 20 µM; in the experiment on A549, greater than 20 µM; with SMMC-7721 it was greater than 20 µM; with SW480 it was greater than 20 µM.
